Compound activity: PubChem, several laboratories
ABHD5 PLIN5 PPI = ABHD5-PLIN5 interaction inhibitors, primary screen, cell lysate, split luciferase complementation, luminescence; actives 0.78% (n = 360,000); Split G. princeps luciferase complementation, 4 h; AID 602281, 2012; Perilipin-5 (Homo sapiens) + 1-acylglycerol-3-phosphate O-acyltransferase ABHD5 (Homo …; inhibition, % at 4 µM;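 active means inhibition above the mean inhibition across every tested compound plus 3 SD, cut at about 22% in these data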
MBD2 inh = inhibitors of MBD2 binding to methylated DNA, primary screen, biochemical, TR-FRET, DNA-binding domain, human; MBD2 binding to methylated oligonucleotide; inhibition, % at 4.4 µM; actives 0.31% (n = 370,000); in the data active means inhibition above about 13%
Arr AP2 block = inhibitors of beta-arrestin/AP2 binding, primary screen, biochemical, GPCR trafficking, flow cytometry | inhibition, % at 10 µM | beta-arrestin 1 C-terminal peptide binding to AP2 beta2-adaptin appendage (human) | AID 504490, 2011 | actives 0.31% (n = 340,000) | FITC-arrestin peptide / GST-AP2 beads; AP2 beta2 appendage carries R879A mutation;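 active means inhibition above a set limit, near 3 SD of compounds lacking own fluorescence, cut at about 54% in these data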
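Material – AP2 appendage R879A on GSH beads · Buffer or medium – PBS with 0.05% Tween 20 and 0.1% BSA · Probe or stimulus – fluorescein-tagged arrestin peptide at 50 nM final · Incubation – compound with beads 12 min RT, then probe 1 h RT · Detection – high-throughput flow cytometry of beads, ex 488, em 535 nm · Evaluation – percent response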
Rin1 Abl inh = inhibitors of Rin1-Abl protein binding, primary screen, biochemical, TR-FRET. Tyrosine-protein kinase ABL1 (Homo sapiens) + Ras and Rab interactor 1 (Homo sapiens), …. AID 588664, 2011. inhibition, % at 7.35 µM. actives 0.4% (n = 360,000); in the data active means inhibition above about 5%, passing the limit was not always enough
UHRF1 MBD2 ctr = UHRF1 methylated DNA binding inhibitors, primary screen, counter-screen for MBD2 inhibitor project, biochemical, TR-FRET, human UHRF1, single concentration. E3 ubiquitin-protein ligase UHRF1 (Homo sapiens), Q96T88. UHRF1 binding to methylated oligo. inhibition, % at 4.4 µM. actives 0.75% (n = 370,000). AID 687016, 2013; in the data active means inhibition above about 21%;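 further: UHRF1 SRA domain binding a hemimethylated CpG hairpin DNA probe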
Beta2AR agonist = beta2AR agonists driving receptor internalization, primary screen, cell-based, FAP fluorogen, flow cytometry; Am2.2-beta2AR cells; response, % (no concentration beside the values); actives 0.43% (n = 340,000); AID 504454, 2011;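 active means response above a set limit, near 3 SD of response in nonfluorescent compounds, cut at about 42% in these data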
ABHD5-PLIN5 conf = ABHD5-PLIN5 interaction inhibitors, confirmation, biochemical, luminescence; shares compounds with ABHD5 PLIN5 PPI; inhibition, % at 4 µM; actives 67% (n = 2,200); AID 651612, 2012; in the data active means inhibition above about 23%
HNF4 counter = HNF4 dimerization inhibitors, counter-screen for ABHD5-PLIN5 interaction inhibitor project, biochemical, split-luciferase complementation, luminescence; shares compounds with ABHD5 PLIN5 PPI; actives 77% (n = 2,200); AID 651674, 2012; inhibition, % at 4 µM;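 active means mean inhibition across replicate wells exceeding the computed hit threshold, cut at about 13% in these data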;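 further: light from luciferase halves that rejoin when HNF4 fusion proteins dimerize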
Each line names hits and unclear results; the compound was inactive in the other large screens (follow-up assays come after a bar, where shown); ! = a repeat was not active. In the library only some 2.5% were active in any assay of this set; here they are far more common.

O=C1NC(=S)NC(=O)C12C(c1ccc(F)cc1)NC(=S)NC2c1ccc(F)cc1 (stereo not given)	ABHD5 PLIN5 PPI 24.2 | ABHD5-PLIN5 conf 78.9 | HNF4 counter 63.1
CCCN1CCC[C@H](c2cccc(O)c2)C1	none
Cc1ccc(-c2cc(-c3ccc(C)cc3)[n+](-c3ccccc3)c(-c3ccc(C)cc3)c2)cc1	ABHD5 PLIN5 PPI 28.5, Beta2AR agonist 44.0 (no result: MBD2 inh, UHRF1 MBD2 ctr) | ABHD5-PLIN5 conf inactive | HNF4 counter inactive
Cc1cc(Cl)ccc1OCCCC(=O)NCc1cccs1	none
CCOC(=O)c1ccc(-[n+]2c(-c3ccccc3)cc(-c3ccccc3)cc2-c2ccccc2)cc1	none (no result: ABHD5 PLIN5 PPI, MBD2 inh, Rin1 Abl inh, UHRF1 MBD2 ctr)
Cn1c(O)c(C=Nc2cccc(C(F)(F)F)c2)c(=O)n(C)c1=O	ABHD5 PLIN5 PPI 24.1 | ABHD5-PLIN5 conf inactive | HNF4 counter 13.8
CN1CCC(N(C)c2nc(-c3ccc([N+](=O)[O-])cc3)nc3ccccc23)CC1	ABHD5 PLIN5 PPI 29.0 | ABHD5-PLIN5 conf inactive | HNF4 counter inactive
CNS(=O)(=O)c1ccc(N=Cc2c(O)n(-c3ccccc3)c(=O)[nH]c2=O)cc1	ABHD5 PLIN5 PPI 40.2 | ABHD5-PLIN5 conf inactive | HNF4 counter 21.8
CCc1c(C)nc(N)nc1N1N=C1SCCOc1ccccc1	none
O=C(COc1ccc2ccc(=O)oc2c1)N1C[C@H]2C[C@@H](C1)c1cccc(=O)n1C2	none
CCOC(=O)[C@]12Cc3cc(OC)ccc3[C@H]1N(C1CCCCC1)C(=O)c1ccccc12	ABHD5 PLIN5 PPI 39.7 (no result: Arr AP2 block, Rin1 Abl inh, Beta2AR agonist) | ABHD5-PLIN5 conf inactive | HNF4 counter 31.9
CC12CN3CC(c4ccccc4)(CN(C1)C31CCCCC1)C2=O	none
Cn1c(O)c(C=Nc2ccc(Br)cc2)c(=O)n(C)c1=O	none
O=c1[nH]c(=O)n(-c2cccc(Cl)c2)c(O)c1/C=N/c1ccccn1	ABHD5 PLIN5 PPI 26.4 | ABHD5-PLIN5 conf inactive | HNF4 counter 27.0
O=C1NC(=S)NC(=O)C12C(c1ccccc1)NC(=S)NC2c1ccccc1 (stereo not given)	ABHD5 PLIN5 PPI 29.3 | ABHD5-PLIN5 conf 61.0 | HNF4 counter 39.0
CNS(=O)(=O)c1ccc(N=Cc2c(O)n(-c3cccc(C)c3)c(=O)[nH]c2=O)cc1	none
Cc1ccc(C2NC(=S)NC(c3ccc(C)cc3)C23C(=O)NC(=O)NC3=O)cc1 (stereo not given)	none
O=c1[nH]c(O)c(/C=C2\C=NN=C2c2ccccc2)c(=O)[nH]1	ABHD5 PLIN5 PPI 30.3 | ABHD5-PLIN5 conf 61.9 | HNF4 counter 63.4
CCOC(=O)[C@]12Cc3cc(Cl)ccc3[C@H]1N(C1CCCCC1)C(=O)c1ccccc12	ABHD5 PLIN5 PPI 51.1 (no result: MBD2 inh, Arr AP2 block, Rin1 Abl inh, UHRF1 MBD2 ctr, Beta2AR agonist) | ABHD5-PLIN5 conf 39.9 | HNF4 counter 39.1
O=c1[nH]c(=O)n(CC2CCCO2)c(O)c1/C=C1\C=Nc2ccccc21 (stereo not given)	ABHD5 PLIN5 PPI 26.6! | ABHD5-PLIN5 conf inactive | HNF4 counter 18.0
N=Cc1c(O)n(-c2cccc(Cl)c2)c(=O)[nH]c1=O	none
CC1CC(C)OP(=O)(OCCC#N)O1 (stereo not given)	none
O=c1[nH]c(=O)n(Cc2ccccc2)c(O)c1/C=C1\C=Nc2ccccc21	none
COC(=O)C1=C(C(=O)OC)C2OC1c1cc3ccccc3cc12	ABHD5 PLIN5 PPI 81.5 | ABHD5-PLIN5 conf 78.1 | HNF4 counter 108.8
